Series [1] in a line: (§1) Selectivity index, ratio of CC50 for human KB cells to IC50 for amastigote stage of Leishmania donovani infected in mouse J774A.1 cells. The series is classed as functional. The method in brief:
(§2)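 SI = CC50 in KB cells (72 h MTT, nonlinear regression) divided by IC50 against intracellular amastigotes (72 h luciferase assay in infected macrophages, logit regression).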

Series [2] in a line: (§3) Cytotoxicity against human KB cells after 72 hrs by MTT assay. The series is classed as cell-based. The settings on record: KB cells. In a few lines:
(§4)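 Mammalian cells exposed to compound dilutions for 72 h; MTT used for detection (modified Mosmann method). CC50 derived by nonlinear regression.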
For orientation: Formazan colour is commonly taken as a measure of viable cells.

Series [3] has as its system Leishmania donovani. The series is described as follows: Antileishmanial activity against amastigote stage of Leishmania donovani infected in mouse J774A.1 cells assessed as intracellular parasite growth inhibition after 72 hrs by luciferase reporter gene assay. To be noted: J774.A1, 72 h. The series is classed as functional, organism-based. In a few lines: (§5)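 Macrophages seeded at 4 × 10³ cells/100 µL/well in RPMI-1640 with 10% fetal calf serum, 37 °C, CO₂. After 24 h, medium replaced with fresh medium containing stationary-phase promastigotes (4 × 10⁴/100 µL/well), which were phagocytosed and transformed to amastigotes. Compounds added at up to 7 concentrations starting from 40 µM, 72 h at 37 °C. Steady-Glo luciferase read as RLU versus untreated controls; IC50 by logit regression.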
For orientation: A reporter such as luciferase makes a cellular process visible.

A short description of series [4]: Selectivity index, ratio of CC50 for african green monkey Vero cells to IC50 for chloroquine-sensitive Plasmodium falciparum 3D7. The series is classed as functional.
Series [5] can be described thus: Cytotoxicity against african green monkey Vero cells after 72 hrs by MTT assay. The series is classed as cell-based. The settings on record: chlorocebus sabaeus. The method in brief: as §4
Series [6] has as its system Plasmodium falciparum. The series is described as follows: Antimalarial activity against chloroquine-sensitive Plasmodium falciparum 3D7 assessed as parasite growth inhibition after 72 hrs by MSF assay. To be noted: 3D7, 72 h. The series is classed as functional, organism-based. The method in brief:
(§6)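 P. falciparum cultures in RPMI-1640-FBS; DMSO stock 5 mg/ml, test dilutions in culture medium; duplicate wells; 1.0% parasitized cell suspension at 0.8% parasitaemia; 37 °C, 5% CO2 in air, 72 h. Lysis buffer with SYBR Green I added, 1 h at 37 °C; fluorescence read at 485/530 nm excitation/emission as RFU. Chloroquine reference. IC50 in ng/mL.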

Series [7] has as its system Plasmodium falciparum. The series is described as follows: Antimalarial activity against chloroquine-resistant Plasmodium falciparum K1 assessed as parasite growth inhibition after 72 hrs by MSF assay. To be noted: K1, 72 h. The series is classed as functional, organism-based. The method in brief:
as §6

Series [8] has as its system KB. The series is described as §3. The settings on record: kb, 72 h. The series is classed as cell-based. In a few lines: as §4
The test system of series [9] is Leishmania donovani. The experiment in a line: Antileishmanial activity against amastigote stage of Leishmania donovani infected in mouse J774A.1 cells assessed as intracellular parasite growth inhibition at 40 uM after 72 hrs by luciferase reporter gene assay. The series is classed as functional, organism-based. In a few lines: as §5
Series [10] concerns KB. Described as §1. The series is classed as functional. In a few lines: as §2

The record followed here is ChEMBL document CHEMBL2311508, “A natural product inspired hybrid approach towards the synthesis of novel pentamidine based scaffolds as potential anti-parasitic agents” (Bioorg Med Chem Lett, 2013).

In brackets after ≈: the same amount, converted by molar mass. Activity calls are given as the source filed them. The calls are words filed in the database; no cut-off is given here. Where only a bound is given, the exact number is not on record here.

One may read the CC50 as the concentration that lowers cell viability or growth by half. In general, IC50 refers to the concentration that gives 50% inhibition. Consider `Nc1nc(-c2ccccc2)cc(-c2ccc(OCCCCCOc3ccc(-c4cc(-c5ccccc5)nc(N)n4)cc3)cc2)n1`, for which the “Ratio CC50/IC50” value in series [1] is recorded as >242.42. Further, the half-maximal cytotoxic concentration (CC50) at 72 h in series [2] was > 400 µM. The IC50 in the series with Leishmania donovani [3] was 0.96 µM.
Consider `Cc1cc(NC2CCCC2)nc(Nc2ccc(OCCCCCOc3ccc(Nc4nc(C)cc(NC5CCCC5)n4)cc3)cc2)n1`, for which the “Ratio CC50/IC50” value in series [4] came to 57.71; in series [1], 1.11. In addition, the half-maximal cytotoxic concentration (CC50) at 72 h in series [5] turned out to be 18.1 µg/mL (≈ 28.4 µM); in series [2], 1.69 µM. The half-maximal inhibitory concentration (IC50) with Plasmodium falciparum [6] stood at 0.313 µg/mL (≈ 0.492 µM); in the series on Leishmania donovani [3] it was 1.53 µM.
For `O=C(/C=C/c1ccc(OCCCCCOc2ccc(/C=C/C(=O)c3ccccc3)cc2)cc1)c1ccccc1`, the “Ratio CC50/IC50” value in [1] was >242.42. In addition, the CC50 at 72 h in series [2] was > 400 µM. The half-inhibitory concentration (IC50) in the series with Leishmania donovani [3] worked out at 1.65 µM.
As to `CCCCCCCCCCCCCCCCOP(=O)([O-])OCC[N+](C)(C)C` [MILTEFOSINE], the “Ratio CC50/IC50” value in series [1] stood at 0.25.
Regarding `Cc1cc(N2CCN(c3ccccc3)CC2)nc(Nc2ccc(OCCCCCOc3ccc(Nc4nc(C)cc(N5CCN(c6ccccc6)CC5)n4)cc3)cc2)n1`, the entries for the “Ratio CC50/IC50” value in series [4] and in series [1] were 1688 and >232, respectively. The half-maximal cytotoxic concentration (CC50) at 72 h was 100 µg/mL (≈ 126 µM) in series [5] and > 400 µM in [2]. For the same compound, the IC50 in the series on Plasmodium falciparum [7] came to 0.0531 µg/mL (≈ 0.0671 µM); in the series on Plasmodium falciparum [6] it was 0.0592 µg/mL (≈ 0.0749 µM); with Leishmania donovani [3] it was 1.72 µM.
The compound “SODIUM ANTIMONY GLUCONATE [listing 1 of 2 here]” came in with a cytotoxic concentration (CC50) in the series on KB [8] of 398 µg/mL.
Regarding `O=Cc1ccc(OCCCCCOc2ccc(/C=C/C(=O)c3ccc(Br)cc3)cc2)cc1`, the “growth inhibition (GI)” value in the series on Leishmania donovani [9] is “inactive”.
On to `Cc1cc(NC2CC2)nc(Nc2ccc(OCCCCCOc3ccc(Nc4nc(C)cc(NC5CC5)n4)cc3)cc2)n1`, for which the figures for the “Ratio CC50/IC50” value in series [4] and in series [1] were 89.6 and 6.38, respectively. Also, the results for the cytotoxic concentration (CC50) at 72 h in series [5] and in series [2] were 0.56 µg/mL (≈ 0.964 µM) and 2.68 µM, respectively. The IC50 in the series on Plasmodium falciparum [7] came out at 0.0113 µg/mL (≈ 0.0194 µM); in the series on Plasmodium falciparum [6], 0.00625 µg/mL (≈ 0.0108 µM); in the series on Leishmania donovani [3], 0.42 µM.
Consider `COc1ccc(C(=O)/C=C/c2ccc(OCCCCCOc3ccc(C=O)cc3)cc2)cc1OC`, for which the “Ratio CC50/IC50” value in series [1] is given as 0.49. Also, in [2], the midpoint of cytotoxicity, the CC50 at 72 h, lay at 13.9 µM. Also, the IC50 with Leishmania donovani [3] is 28.4 µM.
As to “SODIUM ANTIMONY GLUCONATE [listing 2 of 2 here]”, the Ratio CC50/IC50 in the series on KB [10] was determined as 5.53.
`Cc1cc(N2CCN(C)CC2)nc(Nc2ccc(OCCCCCOc3ccc(Nc4nc(C)cc(N5CCN(C)CC5)n4)cc3)cc2)n1`: the “Ratio CC50/IC50” value in series [4] amounted to 43.97; in series [1], 3.62. Moreover, the CC50 at 72 h in [5] was 10.8 µg/mL (≈ 16.2 µM); in [2] it was 2.93 µM. The concentration for half-maximal inhibition (IC50) in the series on Plasmodium falciparum [6] is 0.245 µg/mL (≈ 0.367 µM); in the series with Leishmania donovani [3], 0.81 µM.
`N=C(N)c1ccc(OCCCCCOc2ccc(C(=N)N)cc2)cc1` [PENTAMIDINE]: in series [1], the “Ratio CC50/IC50” value was found to be 2.58. The same compound had a cytotoxic concentration (CC50) at 72 h in [2] of 52.7 µM. The IC50 with Leishmania donovani [3] came out at 20.4 µM.
`COc1ccc(C(=O)/C=C/c2ccc(OCCCCCOc3ccc(/C=C/C(=O)c4ccc(OC)c(OC)c4)cc3)cc2)cc1OC`: in the series with Leishmania donovani [9], the “growth inhibition (GI)” value is “inactive”.
Consider `Cc1cc(N2CCOCC2)nc(Nc2ccc(OCCCCCOc3ccc(Nc4nc(C)cc(N5CCOCC5)n4)cc3)cc2)n1`, for which the “Ratio CC50/IC50” value in series [4] is reported as 7.82; in [1], 4.67. Also, the 50% cytotoxic concentration (CC50) at 72 h is 2.06 µg/mL (≈ 3.21 µM) in series [5] and 5.51 µM in [2]. The IC50 in the series on Plasmodium falciparum [6] is 0.264 µg/mL (≈ 0.412 µM); in the series on Leishmania donovani [3], 1.18 µM.
Turning to `CCN(CC)CCCC(C)Nc1ccnc2cc(Cl)ccc12` (stereo not drawn) [CHLOROQUINE], the CC50 at 72 h in [5] is 75 µg/mL (≈ 234 µM).
Turning to `Cc1cc(NCc2ccc(F)cc2)nc(Nc2ccc(OCCCCCOc3ccc(Nc4nc(C)cc(NCc5ccc(F)cc5)n4)cc3)cc2)n1`, the figures for the “Ratio CC50/IC50” value in [4] and in series [1] were 1051.51 and 6.16, respectively. In addition, the CC50 at 72 h in series [5] amounted to 41.4 µg/mL (≈ 57.8 µM); in [2], 8.68 µM. For the same compound, the half-inhibitory concentration (IC50) in the series on Plasmodium falciparum [7] came to 0.358 µg/mL (≈ 0.5 µM); in the series on Plasmodium falciparum [6], 0.0394 µg/mL (≈ 0.055 µM); in the series on Leishmania donovani [3], 1.41 µM.
As for `CCN1CCN(c2cc(C)nc(Nc3ccc(OCCCCCOc4ccc(Nc5nc(C)cc(N6CCN(CC)CC6)n5)cc4)cc3)n2)CC1`, the “Ratio CC50/IC50” value in series [4] was determined as 157.9; in series [1], 12.17. Also, the CC50 at 72 h in series [5] was found to be 7.13 µg/mL (≈ 10.3 µM); in [2], 3.65 µM. Also, the IC50 turned out to be 0.0221 µg/mL (≈ 0.0318 µM) in the series on Plasmodium falciparum [7], 0.0451 µg/mL (≈ 0.065 µM) with Plasmodium falciparum [6] and 0.3 µM with Leishmania donovani [3].
Consider `COc1ccc(CNc2cc(C)nc(Nc3ccc(OCCCCCOc4ccc(Nc5nc(C)cc(NCc6ccc(OC)cc6)n5)cc4)cc3)n2)cc1`, for which the “Ratio CC50/IC50” value in series [4] worked out at 288.28; in series [1] it was 3.7. Further, the values for the CC50 at 72 h in series [5] and in series [2] were 3.37 µg/mL (≈ 4.55 µM) and 2.11 µM, respectively. Further, the IC50 was 0.0236 µg/mL (≈ 0.0319 µM) with Plasmodium falciparum [7], 0.0117 µg/mL (≈ 0.0158 µM) in the series on Plasmodium falciparum [6] and 0.57 µM with Leishmania donovani [3].
On to `Cc1cc(NCc2ccccc2)nc(Nc2ccc(OCCCCCOc3ccc(Nc4nc(C)cc(NCc5ccccc5)n4)cc3)cc2)n1`, for which the entries for the “Ratio CC50/IC50” value in series [4] and in [1] were 429.15 and 15.6, respectively. Also, the figures for the CC50 at 72 h in series [5] and in [2] were 22.1 µg/mL (≈ 32.4 µM) and 26 µM, respectively. For the same compound, the IC50 came to 0.383 µg/mL (≈ 0.562 µM) with Plasmodium falciparum [7], 0.0514 µg/mL (≈ 0.0756 µM) in the series with Plasmodium falciparum [6] and 1.67 µM with Leishmania donovani [3].
